Rows were chosen to be rich in hits. Some 2.3% of all compounds tested hit in one or more screens of this group.
Arrestin-AP2 inh: inhibitors of beta-arrestin/AP2 binding, primary screen, biochemical, GPCR trafficking, flow cytometry | FITC-arrestin peptide / GST-AP2 beads; AP2 beta2 appendage carries R879A mutation | inhibition, % at 10 µM | AID 504490, 2011 | 340,000 compounds, 0.31% hits;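 active = inhibition above a set limit, near 3 SD of compounds lacking own fluorescence, cut at about 54% in these data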;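 note: plate controls were DMSO wells for no effect and 5 µM unlabelled arrestin peptide for full effect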
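Test system: GST-tagged AP2 beta2-adaptin appendage (R879A) on 4 µm glutathione beads; also added: fluorescein-tagged arrestin peptide at 50 nM final; timing: 12 min plus 1 h, RT; signal: flow cytometry, FL1 (488/535 nm); read-out: percent drop in bead-associated FITC signal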
MEKK3 PB1 HTS: modulators of MEKK3-MEK5 PB1 binding, primary screen, biochemical, wildtype MEKK3, multiplex bead flow cytometry, Alexa488-MEK5. 290,000 compounds, 1.4% hits. Mitogen-activated protein kinase kinase kinase 3 (Homo sapiens), Q99759. bead-based flow cytometry, Alexa488-MEK5 binding to MEKK3; actives lie on both sides; 0 = blocked by unlabeled MEK5, 100 = vehicle. binding response (% of control), % at 10 µM;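 active = binding response more than 3 SD above or below the average of its plate-row segment, actives on both sides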;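 note: Alexa488 bead fluorescence after subtracting the streptavidin-only scavenger bead signal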
MEKK2 WT-MEK5: modulators of MEK5 binding to wildtype MEKK2, primary screen, biochemical, multiplex bead flow cytometry, Alexa488-MEK5. AID 1531, 2009. 290,000 compounds, 1.1% hits. Mitogen-activated protein kinase kinase kinase 2 (Homo sapiens), Q9Y2U5. binding response (% of control), % at 10 µM. Alexa488-MEK5 binding to MEKK2 WT; actives lie on both sides; in the data active = binding response below about 67% or above about 130%
MEKK2mut PB1 HTS: MEK5 binding signal on mutant MEKK2 PB1, primary screen, biochemical, multiplex bead flow cytometry, Alexa488-MEK5 | Alexa488-MEK5 binding to MEKK2 mutant | percent response, % at 10 µM | 290,000 compounds, 0.35% hits | AID 1530, 2009; in the data active = percent response above about 24%, passing the limit was not always enough
Arr-AP2 CP1: inhibitors of arrestin peptide binding to AP2, confirmation, biochemical, cherry pick 1, flow cytometry beads. shares compounds with Arrestin-AP2 inh. GST-AP2 beads, FITC arrestin peptide binding; GST-fused beta2-adaptin appendage, R879A mutant. inhibition, % at 10 µM. 1,300 compounds, 2% hits. AID 504908, 2011;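 active = inhibition above a set limit, roughly 3 SD of non-fluorescent compound noise, cut at about 38% in these data; inactive = inhibition at or below that limit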;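 note: loss of bead fluorescence from 50 nM FITC arrestin peptide bound to appendage; 0% = negative control wells and 100% = excess unlabelled arrestin peptide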
Target sequence (P63010 whole entry, looked up, the tested form may be a part, one chain of several): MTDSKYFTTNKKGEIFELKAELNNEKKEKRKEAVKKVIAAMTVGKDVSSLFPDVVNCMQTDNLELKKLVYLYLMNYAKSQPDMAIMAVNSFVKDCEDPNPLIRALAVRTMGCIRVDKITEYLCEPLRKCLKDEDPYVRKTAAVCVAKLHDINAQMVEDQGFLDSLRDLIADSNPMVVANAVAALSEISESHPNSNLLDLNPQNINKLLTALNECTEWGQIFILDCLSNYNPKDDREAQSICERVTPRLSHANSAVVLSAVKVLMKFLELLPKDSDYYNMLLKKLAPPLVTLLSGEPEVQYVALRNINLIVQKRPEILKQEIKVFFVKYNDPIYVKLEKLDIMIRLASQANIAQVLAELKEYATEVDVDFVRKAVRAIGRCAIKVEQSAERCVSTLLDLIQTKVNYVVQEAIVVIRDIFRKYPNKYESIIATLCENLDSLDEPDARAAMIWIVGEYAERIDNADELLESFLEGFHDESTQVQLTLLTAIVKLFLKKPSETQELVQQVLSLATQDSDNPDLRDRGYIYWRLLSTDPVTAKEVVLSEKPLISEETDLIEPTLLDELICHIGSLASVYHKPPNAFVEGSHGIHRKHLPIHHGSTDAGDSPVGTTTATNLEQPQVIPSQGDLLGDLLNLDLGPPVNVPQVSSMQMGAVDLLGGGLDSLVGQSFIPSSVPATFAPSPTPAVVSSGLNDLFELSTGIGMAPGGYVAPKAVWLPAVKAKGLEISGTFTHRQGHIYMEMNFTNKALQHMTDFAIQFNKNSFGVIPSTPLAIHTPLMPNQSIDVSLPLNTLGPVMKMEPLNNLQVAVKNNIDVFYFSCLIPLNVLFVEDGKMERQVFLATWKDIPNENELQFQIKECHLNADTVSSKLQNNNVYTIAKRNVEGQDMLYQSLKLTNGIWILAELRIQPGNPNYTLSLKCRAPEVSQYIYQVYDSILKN
GST GSH counter: GST-fluorescein capture on glutathione beads, confirmation, artefact control for arrestin-AP2 inhibitor project, biochemical, cherry pick 1, flow cytometry; 1,300 compounds, 2% hits; inhibition, % at 10 µM; shares compounds with Arrestin-AP2 inh; GST-fluorescein binding to GSH beads, fluorescence, counter-screen;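 active = inhibition above 50%, about 3 SD of the inhibition seen with non-fluorescent compounds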;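 note: fluorescein maleimide labelled GST captured on 4 micron glutathione beads; higher means more loss of bead fluorescence from quenching or blocked binding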
Numbers without * were called inactive; · = not tested or not shown.

SMILES	Arrestin-AP2 inh	MEKK3 PB1 HTS	MEKK2 WT-MEK5	MEKK2mut PB1 HTS	Arr-AP2 CP1	GST GSH counter
C#CCNCCS(=O)(=O)N(Cc1ccc(Br)cc1)[C@@H](CC(C)C)C(=O)O	-6	·	·	·	·	·
CC1CCCC(C)N1C(=O)COC(=O)CSc1ccc([N+](=O)[O-])cc1 (configuration not stated)	75*	·	·	·	-6	-5
CC(C)(C)c1cc(C2=CSC3=NCCN23)cc(C(C)(C)C)c1O	-5	105	122	5	·	·
Cc1ccc(C(=O)Nc2ccccc2C(=O)N2CCCC(C)C2)cc1 (configuration not stated)	56*	101	103	-3	-1	1
Cc1cc2cc(NC(=O)c3ccco3)ccc2[nH]1	100*	100	103	-1	-11	-2
NNC(=O)C1CC1c1ccccc1 (configuration not stated)	22	99	98	7	·	·
C=CCNc1oc(-c2cccs2)nc1S(=O)(=O)c1ccccc1	1	103	96	-1	·	·
COc1ccc(N(CC2CO2)S(=O)(=O)c2ccc(C)cc2)cc1 (configuration not stated)	0	97	95	-5	·	·
CCOc1cccc(N2C(=O)CC(NNC(=O)c3ccc(Br)o3)C2=O)c1 (configuration not stated)	0	102	97	1	·	·
COc1ccc2ccccc2c1CNC(C)c1ccccc1 (configuration not stated)	25	104	118	5	·	·
CCOc1cc(C(=O)Nc2ccc3c4c(cccc24)C(=O)N3CC)cc(OCC)c1OCC	3	102	101	3	·	·
CCn1ncc(C2=NOC(C(=O)Nc3ccc(C)cc3)C2)c1C (configuration not stated)	24	99	95	-1	·	·
Cc1ccc(NNc2c(C)nc3ccccc3nc2=O)cc1	17	114	103	5	·	·
CC(=O)Nc1nnc(S(=O)(=O)N2CCN(c3ccc(Cl)cc3[N+](=O)[O-])CC2)s1	56*	99	103	2	20	-17
O=C(COC(=O)/C=C/c1cccc(C(F)(F)F)c1)Nc1cccc2ccccc12	91*	88	93	-2	-11	-2
CCC(C)N(C(=O)COC(=O)c1ccccc1SCC(=O)N1CCCC1)C1CCS(=O)(=O)C1 (configuration not stated)	54*	106	106	6	8	-2
CCOC(=O)C1=C(COC(=O)COc2ccc(Br)cc2)NC(=O)NC1C (configuration not stated)	-4	·	·	·	-5	-7
CC(Oc1cccc(Cl)c1)C(=O)Nc1ccncc1 (configuration not stated)	21	103	90	-9	·	·
Cn1cccc1C(=O)OCC(=O)N1CCN(c2ccccc2)CC1	-10	·	·	·	·	·
CC(=O)NCc1nnc2c3ccccc3c(-c3ccccc3)nn12	8	100	96	-1	·	·
CCOC(=O)C(=Nc1ccc(Cl)cc1)NO	-24	90	91	-5	·	·
O=C(Cn1nnc(-c2ccccc2)n1)NCC(=O)Nc1ccc(F)c(F)c1F	19	·	·	·	·	·
O=[N+]([O-])c1cccc(P(=O)(O)c2cccc([N+](=O)[O-])c2)c1	-6	94	100	-20	·	·
COc1ccc(NC(=O)Nc2cc3oc4ccccc4c3cc2OC)cc1	1	·	·	·	-11	1
CCOC(=O)C1=C(COC(=O)/C=C/c2ccc(OC)c(OC)c2)NC(=O)NC1C (configuration not stated)	7	·	·	·	·	·
SMILES	Arrestin-AP2 inh	MEKK3 PB1 HTS	MEKK2 WT-MEK5	MEKK2mut PB1 HTS	Arr-AP2 CP1	GST GSH counter
O=C(Nc1ccccc1)c1ccc(-c2ccc(F)cc2)s1	55*	98	102	2	10	-8
CN(Cc1cccc(F)c1)C(=O)c1cc(S(=O)(=O)N2CCOCC2)ccc1N1CCCC1	-2	·	·	·	-4	-4
CC(=O)c1ccccc1NC(=O)c1cc(S(=O)(=O)N2CCOCC2)ccc1N1CCCC1	-1	·	·	·	1	-7
COc1ccc(-c2noc(CCC(=O)NC3CCN(Cc4ccccc4)CC3)n2)cc1	0	108	118	5	·	·
O=C(CCC(=O)N1CCCCC1)Nc1ccc(Cl)c(Cl)c1	85*	107	109	4	-1	-4
O=C(NCC1CCCO1)c1cccc(S(=O)(=O)Nc2ccc(F)cc2)c1 (configuration not stated)	-15	·	·	·	·	·
COc1ccc(N2CCN(S(=O)(=O)CCNC(=O)/C=C/c3ccc4c(c3)OCO4)CC2)cc1	63*	·	·	·	0	-1
Cc1csc(NC(=O)c2ccc(Cn3nc(C)c(Br)c3C)o2)n1	58*	102	102	-1	-15	3
CS(=O)(=O)c1[nH]nc(-c2cccc(Cl)c2)c1C#N	12	84	89	-30	·	·
CN(C)c1ccc(N=c2sc3ccccc3n2C)cc1	63*	103	105	2	6	1
O=C(NC(=S)NNC(=O)c1ccccc1[N+](=O)[O-])c1ccc(Br)cc1	-2	98	99	15	·	·
N#CC(C#N)=C1C=CC=CN1/C(=C\c1ccco1)C(=O)c1ccccc1	9	97	96	-1	·	·
Cc1[nH]c(C)c(S(=O)(=O)Nc2cccc(Cl)c2C)c1C(=O)N1CCCCC1	-4	99	103	3	·	·
CC1=C(C(=O)Nc2ccccc2C)C(c2ccc(C)o2)n2c(s/c(=C/c3ccccc3)c2=O)=N1 (configuration not stated)	0	102	104	3	·	·
CC(=O)C1=C(O)C(=O)N(c2ccc(S(N)(=O)=O)cc2)C1c1ccc([N+](=O)[O-])cc1 (configuration not stated)	97*	109	106	11	-2	-7
Cc1ccc(C)c(S(=O)(=O)N=Nc2c(O)[nH]c3ccccc23)c1	-7	103	95	-3	·	·
CC(/C=N/Nc1nc2ccccc2[nH]1)=C\c1ccccc1	107*	103	127	28	1	9
O=C(Nc1ccc(C(=O)N2CCC(N3CCOCC3)CC2)cc1)c1ccc(Br)o1	3	·	·	·	·	·
CC(OC(=O)c1ccncc1)C(=O)Nc1cccc(Cl)c1 (configuration not stated)	81*	108	107	5	6	-5
